# Results reported in the RNAGym collection of RNA variant scans (doi:10.1126/science.aae0568).
# Fewer inactive variants are shown than the library holds.
# B1: tRNA (parent)
# chain: GUUCCGUUGGCGUAAUGGUAACGCGUCUCCCUCCUAAGGAGAAGACUGCGGGUUCGAGUCCCGUACGGAACG
# Variants of: B1
# Assay: yeast fitness relative to wild type (ratio to wild type); higher = fitter; tRNA-Arg(CCU), competitive growth, 37 C, YPD
# Procedure, shortened: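 The tRNA-Arg(CCU) gene variants were made by chemical synthesis with a 3% per-site mutation rate at 69 sites and inserted at the native genomic locus of Saccharomyces cerevisiae. After pooling, the strains were competed in YPD at 37°C for 24 hours in six parallel replicates. Gene amplicons from the start population and each end population were read by 100-nucleotide paired-end sequencing, and Darwinian fitness relative to wild type was taken from genotype frequency changes. Genotypes needed ≥ 100 starting reads, and estimates < 0.5 were set to 0.5.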
row,Variant,yeast fitness
1,GCUCCGUUGGGGUAAUGGUAACGCGUCUCCCUCCUAAGGAGAAGACUGCGGGUUCGAGUCCCGUACGGAACG [U2C C11G],0.617
2,GCUCCGUUGGCGUAAUGGUAACGCGUCUCCCUCCUAAGGAGAAGACUGCGGGUUCGGGUCCCGUACGGAACG [U2C A57G],0.891
3,GCUCCGUUGGAGUAAUGGUAACGCGUCUCCUUUCUAAGGAGCAGACUGCGGGUUCGAGUCUCGUACGGAACG [U2C C11A C31U C33U A42C C61U],≤ 0.5
4,GCUCCGUUGGAGUAAUGGUAACGCGUCUCCCUCCUAAGGAGAAGACUGCGGGUUCGAGUCCCGUACGGUACG [U2C C11A A69U],≤ 0.5
5,GAUCCGUUGGCGUAAUGGUAACGCGUCUCCCCCCCGAGGAGAAGACUGCGGGUUCGAGUCCCGUACGGAACG [U2A U32C U35C A36G],≤ 0.5
6,GCUCCGUUGGCGUAAUGGUAACGCGUCUCCCUCCUAAGGUGCAGACUGCGGGUUCGAGUCCCGUAUGGAACG [U2C A40U A42C C66U],≤ 0.5
7,GCUCCGUUGGCGUAAUGGUAGCGCGUCUCCCUGCUAAGGAGAAGACUGCGGGUUCGAGUCCCGUACGGAACG [U2C A21G C33G],≤ 0.5
8,GCUCCGUUGGCGUAAUGGUCACGCGUUUCCCUCCUAAGGAGAAGACUGCGGGUUCGAGUCCCGUACGGAACG [U2C A20C C27U],0.838
9,GCUCCGUUGGCGUAAUGGUAACGCGUCUCCAUCCUAAGGAGAAGACUGCCGGUUCGAGUCCCGUACGGAGCG [U2C C31A G50C A70G],≤ 0.5
10,GCUCCGUUGGCGUAAUGGUAACGCGUCUCCCUCCUAAGGAGUAGACUGCGGGUUCGAGUCCUGUACGGAACG [U2C A42U C62U],0.571
11,GCUCCGUUGGCGUAAUGGUAACGCGUGUCCCUCCUAAGGAGAAGAUUGCGGGUUCGAGUCCCGUACGGAACG [U2C C27G C46U],0.705
12,GCUCCGUUGGCGUAAUGGUAACGCGUCUCCCUCCUAAGGAGAAGACUGCGGGUUCGAGUCCCGUGCGGAACG [U2C A65G],0.867
13,GCUCCGUUGGCGUCAUGGUAACGCGUCUCCCUCCUAAGGAGACGACUGCGGGUUCGAGUCCCGUACGGAACG [U2C A14C A43C],≤ 0.5
14,GCUCGGUUGGCGUAAUGGUAACGUGUCUCCCUCCUAACAAGAAGACUGCGGGUUCGAGUCCCGUACGGAACG [U2C C5G C24U G38C G39A],≤ 0.5
15,GCUCCGUUGGCGUAAUGGUAACGCGUCUCCGUCCUAAGGAGAAGACUGCGGGUUUGAGUCCCAUACGGAACG [U2C C31G C55U G63A],≤ 0.5
16,GCUCCGUUGGCGUGAUGGUAACGCGUCACCCUCCUAAGGAGAAGACUGCGGGUUCGAGUCCCGUACGGAACG [U2C A14G U28A],0.534
17,GCUCCGUUGGCGUAAUGGUAACGCGUCUCUCUCCUAAGGAGAAGACUGCGGGUACGAGUCCCGUACGGAACG [U2C C30U U54A],≤ 0.5
18,GCUCCGUUGGCGUAGUGGUAACGCGUCUCCCUCCUAAGGAGAAGACUGCGGGUUCGAGUCUCGUACGGAACG [U2C A15G C61U],≤ 0.5
19,GCUCCGUUGGCGUAAUGGUAACGCGUCUCCCUCCUAGGGAGAAGACUGCGGGUUCGAGUCCCGUACGGACCG [U2C A37G A70C],0.561

row,Variant,yeast fitness
1,GCUCGGUUGGGGUAAUGGUAACGCGUCUUCCUCCUUAGGAGAAGACUGCCGGUGCGAGUCCCGUACGGAACG [U2C C5G C11G C29U A36U G50C U54G],0.628
2,GCUCCGUUGGCGUAAUGGUACCGCGUCUCCCUCCUAAAGAGAAGACUGCGGGUUCGAGUCCCGUACGGAACG [U2C A21C G38A],0.594
3,GCUCCGUUGGCGUGAUGGUAACGCGUCUACCUGCUAAGGAGAAGACUGCGGGUUCGAGUCCCGUACGGAACG [U2C A14G C29A C33G],0.565
4,GCUCGGUUGGCGUAAUGGUAACGCGUCUCCCUCCUAAGGAGAAGAUUGCGGGUUCGAGUCCCGUACGGAACG [U2C C5G C46U],0.872
5,GCUCCGUUGGCGUAUUGGUAACGCGUCUCCCUCCUAAGGAGAAGACUGCGGGUUCGAGUCCCGUACGGAACG [U2C A15U],0.653
6,GCUCCGUUGGCGUAAUGGUAACGCGUCUCCGUCCUAAGGAGAAGACUGCGGGUUCAAGUCCCGUACGGAACG [U2C C31G G56A],0.687
7,GCUCCGUUGGCGUAAUGGUAACGCGUGACCCUCCUAAGGAGAUGACUGCGGGUUCGAGUCCCGUACGGAGCG [U2C C27G U28A A43U A70G],≤ 0.5
8,GCUCCGUUGGCGUAAUGGUAACGCGUUGCCCUGCUGAGGAGAAGACUGCGGGUUCGAGUCCCGUACGGAACG [U2C C27U U28G C33G A36G],0.544
9,GCUCCGUUGGAGUAAUGGUAAGGCGUCUCCCUCCUAAGGAGAAGACUGCGGGGUCGAGUCCCGUACGGAACG [U2C C11A C22G U53G],≤ 0.5
10,GCUACGUUGGCGUAAUGGUAACGCGUCUCCCUCAUAAGGAGAGGACUGCGGCUUCGAGUCACGUACGGAACG [U2C C4A C34A A43G G52C C61A],≤ 0.5
11,GCUCCGUUGGCGUAAUGGUAACGCGUCUGCCUCCUAAGCAGAAGACUGCGGGUUAGAGUCCCGUACGGAACG [U2C C29G G39C C55A],≤ 0.5
12,GCUCCGUUGGCGUAAUGGUUACGCGUCUCCCUCCUAAGGUGAAGACUGCGGGUUCGAGUCCCGUACGGAACG [U2C A20U A40U],0.52
13,GCUCAGUUGGCGUAAUGGUAACGCGUCUCCCUCCUAAGGGGAAGACUGCGGGUUCGAGUCCCGUACGGAACG [U2C C5A A40G],0.563
14,GCUCCGUUGGCGUAAUGGUAACGCGUCUCCCUCCUAAGGCGAAGACUGCAGGUUCGAGUCCCGUAUGGAACG [U2C A40C G50A C66U],≤ 0.5
15,GCUCCGUUGGCGUAAUGGUAACGCGUCUCCCUCCUAAGGAGAAGUCUGCGGGUUCGAGUCCUCUACGGAACG [U2C A45U C62U G63C],≤ 0.5
16,GCUCCGUUGGCGUGAUGAUAACGCGUCUCCCUCCUAAGGAGAAGACUGCGGGUUCGAGUCCCGUACGGACCG [U2C A14G G18A A70C],≤ 0.5
17,GCUCCGUUGGCGUAAUGGUAACGCGUGACCCUCCUAAGGAGAUGACUGCGGGUUCGAGUCCCGUACGGUACG [U2C C27G U28A A43U A69U],0.541
18,GAUCCGUUGGCGUAAUGGUAACGCGUCUCCCUCCUAAGGAGAAGACUGCGGGUUCGAGACCCGUACGGAACG [U2A U59A],0.917
